Test results reported in article PMC7065888 (Science Advances, 2020).

Columns and labels:
mouse RBP2 = target: T1, mouse RBP2 (Mus musculus, UniProt Q08652); type: binding
T1 sequence (Q08652 1-134): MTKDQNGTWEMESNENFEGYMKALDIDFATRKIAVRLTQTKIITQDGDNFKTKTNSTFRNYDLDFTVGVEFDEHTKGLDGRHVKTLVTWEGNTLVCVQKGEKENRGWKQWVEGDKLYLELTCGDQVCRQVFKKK

recombinant mouse RBP2 = type: binding; settings: holo-RBP2 incubated with 2 molar excess of compound, room temperature, 15 min
RBP2 = settings: cited from earlier work
recombinant apo-RBP2 = type: binding, mouse; settings: MS/MS-based detection
Procedure, shortened: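 Purified recombinant mouse RBP2 in apo form was incubated with the test lipid. The protein was then chromatographically repurified to strip unbound ligand, and lipid still associated with the protein was detected by tandem mass spectrometry.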

Row | SMILES | displacement of retinol from its RBP2 binding pocket (recombinant mouse RBP2) | further results
1 | CCCCCCCC/C=C\CCCCCCCC(=O)OC(CO)CO [2-OG, 2-oleoylglycerol] | displaced retinol | Kd (mouse RBP2): 65.4 ± 4.4 nM
2 | CC1=C(/C=C/C(C)=C/C=C/C(C)=C/C=O)C(C)(C)CCC1 [retinaldehyde] |  | Kd for binding to RBP2 relative to the Kd values reported here for 2-MAG binding (RBP2): two to six times higher
3 | CCCCC/C=C\C/C=C\CCCCCCCC(=O)OC(CO)CO [2-LG, 2-lineoylglycerol] | displaced retinol | 
4 | CCCCCCCCCCCCCC(=O)NCCO [MEA, N-myristoylethanolamine] | little displacement | 
5 | CC1=C(/C=C/C(C)=C/C=C/C(C)=C/CO)C(C)(C)CCC1 [retinol, all-trans-retinol] |  | Kd for binding to RBP2 relative to the Kd values reported here for 2-MAG binding (RBP2): two to six times higher
6 | CCCCC/C=C\C/C=C\C/C=C\C/C=C\CCCC(=O)OC(CO)CO [2-AG, 2-arachidonoylglycerol] | displaced retinol | Kd (mouse RBP2): 27.1 ± 2.4 nM; ligand bound to RBP2 after chromatographic repurification (recombinant apo-RBP2): remained bound to RBP2
7 | CCCCC/C=C\C/C=C\CCCCCCCC(=O)NCCO [LEA, N-linoleoylethanolamine] | little displacement | 
8 | CCCCC/C=C\C/C=C\C/C=C\C/C=C\CCCC(=O)NCCO [AEA, N-arachidinoylethanolamine] | little displacement | fold less effective than MAGs in displacing bound retinol from RBP2 (mouse RBP2; fluorescence emission spectra of holo-RBP2): ~ 25 fold
9 | CCCCC/C=C\C/C=C\C/C=C\C/C=C\CCCC(=O)OC[C@@H](O)CO [1-AG, 1-arachidonoylglycerol] | displaced retinol | 
